In ChEMBL document CHEMBL1146690, “Design and synthesis of aminopropyl tetrahydroindole-based indolin-2-ones as selective and potent inhibitors of Src and Yes tyrosine kinase” (Bioorg Med Chem Lett, 2004):
pIC50: −log10 of the molar value.

Key:
[1] = molecular target: Proto-oncogene tyrosine-protein kinase Src (Homo sapiens, UniProt P12931); assay: Inhibitory activity against Src protein tyrosine kinase
Method in brief: (§1)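 Enzymatic kinase inhibition run by previously reported methods. Each IC50 came from at least two separate tests with deviation under 20%, and the mean is reported.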

[2] = molecular target: Fibroblast growth factor receptor 1 (Homo sapiens, UniProt P11362); assay: Inhibitory activity against Fibroblast growth factor receptor 1
Fibroblast growth factor receptor 1, sequence (P11362 whole entry): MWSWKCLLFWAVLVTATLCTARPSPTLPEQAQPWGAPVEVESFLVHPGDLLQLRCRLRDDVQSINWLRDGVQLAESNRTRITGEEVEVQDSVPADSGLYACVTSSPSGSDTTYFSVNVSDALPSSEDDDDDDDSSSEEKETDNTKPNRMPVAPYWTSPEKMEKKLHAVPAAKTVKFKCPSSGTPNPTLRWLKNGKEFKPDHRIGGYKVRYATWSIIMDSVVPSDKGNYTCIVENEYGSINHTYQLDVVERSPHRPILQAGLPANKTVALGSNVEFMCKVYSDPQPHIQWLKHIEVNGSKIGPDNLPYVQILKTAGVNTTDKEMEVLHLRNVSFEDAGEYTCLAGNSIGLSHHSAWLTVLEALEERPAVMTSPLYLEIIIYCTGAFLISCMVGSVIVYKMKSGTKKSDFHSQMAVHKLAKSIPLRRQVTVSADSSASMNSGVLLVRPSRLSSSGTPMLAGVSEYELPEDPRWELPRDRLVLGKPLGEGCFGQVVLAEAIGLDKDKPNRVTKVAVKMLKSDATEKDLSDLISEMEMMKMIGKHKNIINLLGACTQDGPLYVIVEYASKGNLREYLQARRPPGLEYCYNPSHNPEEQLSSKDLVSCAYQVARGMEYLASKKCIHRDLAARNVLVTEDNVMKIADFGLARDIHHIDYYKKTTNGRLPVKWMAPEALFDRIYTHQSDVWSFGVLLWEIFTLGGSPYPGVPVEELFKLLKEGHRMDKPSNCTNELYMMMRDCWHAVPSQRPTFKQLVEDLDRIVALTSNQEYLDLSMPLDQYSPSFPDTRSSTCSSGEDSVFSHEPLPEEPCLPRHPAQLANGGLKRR

[3] = molecular target: Platelet-derived growth factor receptor beta (Homo sapiens, UniProt P09619); assay: Inhibitory activity against PDGFRbeta tyrosine kinase; method in brief: as §1
Platelet-derived growth factor receptor beta, sequence (P09619 whole entry): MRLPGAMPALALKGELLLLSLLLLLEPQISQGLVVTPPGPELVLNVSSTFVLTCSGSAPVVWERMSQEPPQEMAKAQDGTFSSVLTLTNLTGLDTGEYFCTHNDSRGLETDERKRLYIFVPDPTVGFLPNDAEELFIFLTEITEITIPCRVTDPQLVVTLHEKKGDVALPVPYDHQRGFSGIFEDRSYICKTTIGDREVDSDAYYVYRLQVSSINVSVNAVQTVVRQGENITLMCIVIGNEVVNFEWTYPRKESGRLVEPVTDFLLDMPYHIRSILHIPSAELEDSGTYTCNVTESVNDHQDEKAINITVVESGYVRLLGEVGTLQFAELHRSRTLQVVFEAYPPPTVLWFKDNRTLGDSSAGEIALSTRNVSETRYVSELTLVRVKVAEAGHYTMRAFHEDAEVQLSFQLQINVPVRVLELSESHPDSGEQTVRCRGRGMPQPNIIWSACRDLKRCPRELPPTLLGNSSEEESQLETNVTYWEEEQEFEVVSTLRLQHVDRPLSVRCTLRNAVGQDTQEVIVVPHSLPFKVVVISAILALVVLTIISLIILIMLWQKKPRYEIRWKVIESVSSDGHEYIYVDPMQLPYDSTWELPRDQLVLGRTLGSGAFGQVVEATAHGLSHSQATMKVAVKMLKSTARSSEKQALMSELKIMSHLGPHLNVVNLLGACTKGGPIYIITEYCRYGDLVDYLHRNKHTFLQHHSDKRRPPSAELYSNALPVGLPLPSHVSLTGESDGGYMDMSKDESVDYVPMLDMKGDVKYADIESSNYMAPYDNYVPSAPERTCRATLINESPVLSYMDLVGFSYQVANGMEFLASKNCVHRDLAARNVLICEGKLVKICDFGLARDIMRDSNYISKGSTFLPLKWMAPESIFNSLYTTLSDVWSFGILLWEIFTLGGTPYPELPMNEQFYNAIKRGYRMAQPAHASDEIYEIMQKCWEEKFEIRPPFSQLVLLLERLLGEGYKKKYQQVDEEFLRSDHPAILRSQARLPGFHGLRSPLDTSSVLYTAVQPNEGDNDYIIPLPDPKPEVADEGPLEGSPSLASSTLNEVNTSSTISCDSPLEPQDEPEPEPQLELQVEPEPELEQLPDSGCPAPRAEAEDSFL

[4] = molecular target: Tyrosine-protein kinase Lck (Homo sapiens, UniProt P06239); assay: Inhibitory activity against Lck tyrosine kinase
Tyrosine-protein kinase Lck, sequence (P06239 whole entry): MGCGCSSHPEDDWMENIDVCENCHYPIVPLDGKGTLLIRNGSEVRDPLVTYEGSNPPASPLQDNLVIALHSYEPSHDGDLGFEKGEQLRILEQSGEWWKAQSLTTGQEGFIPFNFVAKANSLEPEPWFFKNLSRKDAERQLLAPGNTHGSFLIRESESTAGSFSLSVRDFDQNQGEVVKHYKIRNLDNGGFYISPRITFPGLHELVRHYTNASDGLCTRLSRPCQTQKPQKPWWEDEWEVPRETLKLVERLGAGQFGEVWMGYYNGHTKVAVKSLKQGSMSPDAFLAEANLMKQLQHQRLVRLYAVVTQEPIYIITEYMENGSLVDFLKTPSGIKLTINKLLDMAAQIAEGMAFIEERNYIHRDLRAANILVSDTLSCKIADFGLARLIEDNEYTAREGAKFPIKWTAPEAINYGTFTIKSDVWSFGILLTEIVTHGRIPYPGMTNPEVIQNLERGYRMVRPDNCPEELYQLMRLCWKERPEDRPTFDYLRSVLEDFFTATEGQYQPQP

[5] = molecular target: Tyrosine-protein kinase Fyn (Homo sapiens, UniProt P06241); assay: Inhibitory activity against Fyn tyrosine kinase
Tyrosine-protein kinase Fyn, sequence (P06241 whole entry): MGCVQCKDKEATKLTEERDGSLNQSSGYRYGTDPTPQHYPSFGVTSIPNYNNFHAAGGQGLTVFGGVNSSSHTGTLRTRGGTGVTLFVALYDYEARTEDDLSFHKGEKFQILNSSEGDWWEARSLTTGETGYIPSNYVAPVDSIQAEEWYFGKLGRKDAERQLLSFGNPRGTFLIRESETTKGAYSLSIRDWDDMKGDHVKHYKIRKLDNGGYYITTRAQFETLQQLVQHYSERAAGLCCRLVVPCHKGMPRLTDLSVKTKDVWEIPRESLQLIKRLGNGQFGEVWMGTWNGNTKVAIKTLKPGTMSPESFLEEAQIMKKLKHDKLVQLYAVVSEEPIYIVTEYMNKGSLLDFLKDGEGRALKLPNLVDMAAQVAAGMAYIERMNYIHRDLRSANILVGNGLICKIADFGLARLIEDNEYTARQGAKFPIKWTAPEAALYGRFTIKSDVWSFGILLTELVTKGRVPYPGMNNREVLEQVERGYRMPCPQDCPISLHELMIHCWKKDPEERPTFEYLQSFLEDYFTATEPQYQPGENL

[6] = molecular target: Vascular endothelial growth factor receptor 2 (Homo sapiens, UniProt P35968); assay: Inhibitory activity against Vascular endothelial growth factor receptor 2
Vascular endothelial growth factor receptor 2, sequence (P35968 whole entry): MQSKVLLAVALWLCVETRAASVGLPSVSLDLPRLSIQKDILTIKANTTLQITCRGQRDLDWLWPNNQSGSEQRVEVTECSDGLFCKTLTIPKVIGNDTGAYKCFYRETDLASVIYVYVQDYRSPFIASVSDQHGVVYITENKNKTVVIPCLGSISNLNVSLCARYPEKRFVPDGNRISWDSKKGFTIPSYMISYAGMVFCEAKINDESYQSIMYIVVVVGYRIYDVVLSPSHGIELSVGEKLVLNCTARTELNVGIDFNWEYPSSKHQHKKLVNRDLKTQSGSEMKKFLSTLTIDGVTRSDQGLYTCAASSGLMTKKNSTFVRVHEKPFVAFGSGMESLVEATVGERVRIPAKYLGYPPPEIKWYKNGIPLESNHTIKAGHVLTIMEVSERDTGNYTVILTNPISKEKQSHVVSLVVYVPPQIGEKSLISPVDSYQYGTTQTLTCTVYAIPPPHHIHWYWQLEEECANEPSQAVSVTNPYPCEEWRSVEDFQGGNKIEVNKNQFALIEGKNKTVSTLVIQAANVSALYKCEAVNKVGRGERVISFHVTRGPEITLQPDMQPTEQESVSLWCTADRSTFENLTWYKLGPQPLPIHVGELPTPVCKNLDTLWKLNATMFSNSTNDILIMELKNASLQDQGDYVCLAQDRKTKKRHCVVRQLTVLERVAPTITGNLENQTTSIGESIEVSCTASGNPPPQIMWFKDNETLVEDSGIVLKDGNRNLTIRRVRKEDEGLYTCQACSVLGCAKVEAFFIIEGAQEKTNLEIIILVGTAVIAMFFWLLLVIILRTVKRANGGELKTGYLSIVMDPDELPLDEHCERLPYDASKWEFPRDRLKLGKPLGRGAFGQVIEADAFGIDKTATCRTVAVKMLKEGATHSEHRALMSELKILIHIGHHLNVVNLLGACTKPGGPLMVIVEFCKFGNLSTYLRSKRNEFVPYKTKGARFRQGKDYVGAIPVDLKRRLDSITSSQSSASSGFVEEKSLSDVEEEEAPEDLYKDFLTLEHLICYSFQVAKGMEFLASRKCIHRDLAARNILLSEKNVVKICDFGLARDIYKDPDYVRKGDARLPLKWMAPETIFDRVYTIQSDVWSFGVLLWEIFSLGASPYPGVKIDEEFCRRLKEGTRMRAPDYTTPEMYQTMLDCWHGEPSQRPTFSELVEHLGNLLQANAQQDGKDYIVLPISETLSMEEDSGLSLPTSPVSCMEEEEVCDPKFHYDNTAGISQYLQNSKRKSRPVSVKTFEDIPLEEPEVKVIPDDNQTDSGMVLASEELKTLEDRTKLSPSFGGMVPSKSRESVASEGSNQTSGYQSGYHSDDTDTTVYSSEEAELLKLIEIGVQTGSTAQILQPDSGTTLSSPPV

Proto-oncogene tyrosine-protein kinase Src, sequence (P12931 2-536 limits assumed): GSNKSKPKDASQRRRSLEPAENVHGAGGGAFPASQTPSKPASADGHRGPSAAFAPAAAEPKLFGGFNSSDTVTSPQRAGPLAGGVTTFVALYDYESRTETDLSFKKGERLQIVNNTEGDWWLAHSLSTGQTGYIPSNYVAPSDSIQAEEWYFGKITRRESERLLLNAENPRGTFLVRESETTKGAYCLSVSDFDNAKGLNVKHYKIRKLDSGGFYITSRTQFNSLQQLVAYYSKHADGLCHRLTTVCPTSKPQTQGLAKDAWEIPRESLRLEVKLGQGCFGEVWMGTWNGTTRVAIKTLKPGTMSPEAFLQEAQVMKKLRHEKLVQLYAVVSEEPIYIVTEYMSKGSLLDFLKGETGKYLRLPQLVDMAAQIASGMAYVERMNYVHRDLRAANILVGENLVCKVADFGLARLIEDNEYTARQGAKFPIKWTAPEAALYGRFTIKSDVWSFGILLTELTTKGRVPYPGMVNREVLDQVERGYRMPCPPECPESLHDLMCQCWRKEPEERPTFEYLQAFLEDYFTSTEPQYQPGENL

SMILES	pIC50 [1]	pIC50 [2]	pIC50 [3]	pIC50 [4]	pIC50 [5]	pIC50 [6]
CNS(=O)(=O)c1ccc2c(c1)/C(=C/c1[nH]c3c(c1CCC(=O)N1CCN(C)CC1)CCCC3)C(=O)N2	6.52	–	–	–	–	–
CN(C)CCCc1c(/C=C2\C(=O)Nc3ccc(C(=O)O)cc32)[nH]c2c1CCCC2	6.15	–	–	–	–	–
CN(C)CCCc1c(/C=C2\C(=O)Nc3ccc(-c4ccccc4)cc32)[nH]c2c1CCCC2	5.64	–	–	–	–	–
CNS(=O)(=O)c1ccc2c(c1)/C(=C/c1[nH]c3c(c1CCCN1CCN(CC(=O)O)CC1)CCCC3)C(=O)N2	7.70	6.70	5.10	7.00	6.40	6.40
CNS(=O)(=O)c1ccc2c(c1)/C(=C/c1[nH]c3c(c1CCCN1CCN(C(C)=O)CC1)CCCC3)C(=O)N2	6.52	–	–	–	–	–
CCS(=O)(=O)Cc1ccc2c(c1)/C(=C/c1[nH]c3c(c1CCCN(C)C)CCCC3)C(=O)N2	5.00	–	–	–	–	–
CNS(=O)(=O)c1ccc2c(c1)/C(=C/c1[nH]c3c(c1CCCN1CCOCC1)CCCC3)C(=O)N2	7.22	5.77	4.74	–	–	5.64
CCS(=O)(=O)c1ccc2c(c1)/C(=C/c1[nH]c3c(c1CCCN1CCN(CC(=O)O)CC1)CCCC3)C(=O)N2	7.15	6.40	4.89	6.40	6.40	6.10
CNS(=O)(=O)c1ccc2c(c1)/C(=C/c1[nH]c3c(c1CN1CCOCC1)CCCC3)C(=O)N2	8.00	6.70	–	7.10	6.40	7.22
CN(C)CCCc1c(/C=C2\C(=O)Nc3ccc(S(=O)(=O)NCc4ccc(F)cc4)cc32)[nH]c2c1CCCC2	5.92	–	–	–	–	–
CNS(=O)(=O)c1ccc2c(c1)/C(=C/c1cc3c([nH]1)CCCC3)C(=O)N2	5.68	–	–	–	–	–
CNS(=O)(=O)c1ccc2c(c1)/C(=C/c1[nH]c3c(c1CCCN(C)C)CCCC3)C(=O)N2	7.00	6.15	5.48	5.80	7.22	5.96
CNS(=O)(=O)c1ccc2c(c1)/C(=C/c1[nH]c3c(c1CCCN1CCNCC1)CCCC3)C(=O)N2	6.70	–	–	–	–	–
CNS(=O)(=O)c1ccc2c(c1)/C(=C/c1[nH]c3c(c1CCCN1CCN(CCO)CC1)CCCC3)C(=O)N2	7.52	6.22	5.25	6.40	7.00	6.40
CCS(=O)(=O)c1ccc2c(c1)/C(=C/c1[nH]c3c(c1CCCN1CCN(C(=O)CO)CC1)CCCC3)C(=O)N2	6.66	–	–	–	–	–
CNS(=O)(=O)c1ccc2c(c1)/C(=C/c1[nH]c3c(c1CCC(N)=O)CCCC3)C(=O)N2	7.52	7.15	5.18	7.00	7.30	6.30
CCS(=O)(=O)c1ccc2c(c1)/C(=C/c1[nH]c3c(c1CCCN1CCN(CCO)CC1)CCCC3)C(=O)N2	7.15	5.96	5.05	6.30	6.40	6.40
CCOC(=O)N1CCN(CCCc2c(/C=C3\C(=O)Nc4ccc(S(=O)(=O)NC)cc43)[nH]c3c2CCCC3)CC1	6.52	–	–	–	–	–
CCS(=O)(=O)c1ccc2c(c1)/C(=C/c1cc3c([nH]1)CCCC3)C(=O)N2	6.15	–	–	–	–	–
CCS(=O)(=O)c1ccc2c(c1)/C(=C/c1[nH]c3c(c1CCCN(C)C)CCCC3)C(=O)N2	7.22	6.40	5.60	6.70	6.52	5.57
CCS(=O)(=O)c1ccc2c(c1)/C(=C/c1[nH]c3c(c1CCCN1CCN(C(C)=O)CC1)CCCC3)C(=O)N2	6.40	–	–	–	–	–

Next, values leading:

pIC50 [1]	pIC50 [2]	pIC50 [3]	pIC50 [4]	pIC50 [5]	pIC50 [6]	SMILES
7.15	7.10	< 4.70	6.22	6.30	6.30	CCOC(=O)CN1CCN(CCCc2c(/C=C3\C(=O)Nc4ccc(S(=O)(=O)NC)cc43)[nH]c3c2CCCC3)CC1
6.40	–	–	–	–	–	CNS(=O)(=O)c1ccc2c(c1)/C(=C/c1[nH]c3c(c1CCCN1CCN(C(=O)CO)CC1)CCCC3)C(=O)N2
6.00	–	–	–	–	–	COc1ccc2c(c1)/C(=C/c1[nH]c3c(c1CCCN(C)C)CCCC3)C(=O)N2
7.15	5.92	5.00	6.15	6.10	6.52	CNS(=O)(=O)c1ccc2c(c1)/C(=C/c1[nH]c3c(c1CCCN1CCN(C)CC1)CCCC3)C(=O)N2
6.40	–	–	–	–	–	CCS(=O)(=O)c1ccc2c(c1)/C(=C/c1[nH]c3c(c1CCC(=O)O)CCCC3)C(=O)N2
6.10	–	–	–	–	–	CCC(=O)N1CCN(CCCc2c(/C=C3\C(=O)Nc4ccc(S(=O)(=O)CC)cc43)[nH]c3c2CCCC3)CC1
6.30	–	–	–	–	–	CCS(=O)(=O)c1ccc2c(c1)/C(=C/c1[nH]c3c(c1CCC(=O)N1CCN(C)CC1)CCCC3)C(=O)N2
7.15	–	5.64	6.15	6.22	–	CCS(=O)(=O)c1ccc2c(c1)/C(=C/c1[nH]c3c(c1CCCN1CCC(O)CC1)CCCC3)C(=O)N2
6.64	–	–	–	–	–	CC(C)NS(=O)(=O)c1ccc2c(c1)/C(=C/c1[nH]c3c(c1CCCN(C)C)CCCC3)C(=O)N2
6.70	–	–	–	–	–	CNS(=O)(=O)c1ccc2c(c1)/C(=C/c1[nH]c3ccccc3c1CCCN(C)C)C(=O)N2
5.59	–	–	–	–	–	CN(C)CCCc1c(/C=C2\C(=O)Nc3ccc(S(=O)(=O)N(C)C)cc32)[nH]c2c1CCCC2
7.40	7.10	5.29	–	6.70	6.52	CCS(=O)(=O)c1ccc2c(c1)/C(=C/c1[nH]c3c(c1CCC(N)=O)CCCC3)C(=O)N2
6.30	–	–	–	–	–	CN(C)CCCc1c(/C=C2\C(=O)Nc3ccc(F)cc32)[nH]c2c1CCCC2
6.64	–	–	–	–	–	CC(C)S(=O)(=O)c1ccc2c(c1)/C(=C/c1[nH]c3c(c1CCCN(C)C)CCCC3)C(=O)N2
5.48	–	–	–	–	–	CN(C)CCCc1c(/C=C2\C(=O)Nc3ccccc32)[nH]c2c1CCCC2
6.68	–	4.96	6.22	5.92	5.59	CCS(=O)(=O)c1ccc2c(c1)/C(=C/c1[nH]c3c(c1CCCN1CCN(C)CC1)CCCC3)C(=O)N2
6.62	–	–	–	–	–	CN(C)CCCc1c(/C=C2\C(=O)Nc3ccc(S(=O)(=O)NCCO)cc32)[nH]c2c1CCCC2
7.30	5.47	5.33	6.52	6.70	5.15	CNS(=O)(=O)c1ccc2c(c1)/C(=C/c1[nH]c3c(c1CCCN1CCC(O)CC1)CCCC3)C(=O)N2
7.15	6.40	–	6.10	5.85	7.00	CCS(=O)(=O)c1ccc2c(c1)/C(=C/c1[nH]c3c(c1CN1CCOCC1)CCCC3)C(=O)N2
6.22	–	–	–	–	–	CN(C)CCCc1c(/C=C2\C(=O)Nc3ccc(S(N)(=O)=O)cc32)[nH]c2c1CCCC2
6.52	–	–	–	–	–	CN(C)CCCc1c(/C=C2\C(=O)Nc3ccc(S(=O)(=O)Nc4ccccc4Cl)cc32)[nH]c2c1CCCC2
6.00	–	–	–	–	–	CNS(=O)(=O)c1ccc2c(c1)/C(=C/c1[nH]c(C)c(C)c1CCCN(C)C)C(=O)N2
6.82	–	–	–	–	–	CCS(=O)(=O)c1ccc2c(c1)/C(=C/c1[nH]c3c(c1CCCN1CCOCC1)CCCC3)C(=O)N2
6.52	–	–	–	–	–	CN(C)CCCc1c(/C=C2\C(=O)Nc3ccc(S(C)(=O)=O)cc32)[nH]c2c1CCCC2
